GSTO1 inh = blocks human GSTO1 in RBBP9 counter-screen | P78417 | recombinant GSTO1, activity-based probe fluorescence polarization | inhibition, % at 5.96 µM | 1.1% of 300,000 active | AID 1974;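 active = inhibition above the campaign mean inhibition plus 3 SD, cut at about 35% in these data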;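 also: 0% = GSTO1-1 with DMSO and 100% = wells lacking GSTO1-1 enzyme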
PAD4 inh = PAD4 (human) enzyme inhibition | Q9UM07 | recombinant PAD4, RCA probe fluorescence polarization | inhibition, % at 6.36 µM | 0.41% of 330,000 active | AID 485272;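 active = percent inhibition above a cutoff equal to the mean of all tested compounds plus 3 SD, cut at about 15% in these data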;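 also: 0% = PAD4 with RCA probe and DMSO and 100% = probe without PAD4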
Target sequence (Q9UM07 whole entry, looked up): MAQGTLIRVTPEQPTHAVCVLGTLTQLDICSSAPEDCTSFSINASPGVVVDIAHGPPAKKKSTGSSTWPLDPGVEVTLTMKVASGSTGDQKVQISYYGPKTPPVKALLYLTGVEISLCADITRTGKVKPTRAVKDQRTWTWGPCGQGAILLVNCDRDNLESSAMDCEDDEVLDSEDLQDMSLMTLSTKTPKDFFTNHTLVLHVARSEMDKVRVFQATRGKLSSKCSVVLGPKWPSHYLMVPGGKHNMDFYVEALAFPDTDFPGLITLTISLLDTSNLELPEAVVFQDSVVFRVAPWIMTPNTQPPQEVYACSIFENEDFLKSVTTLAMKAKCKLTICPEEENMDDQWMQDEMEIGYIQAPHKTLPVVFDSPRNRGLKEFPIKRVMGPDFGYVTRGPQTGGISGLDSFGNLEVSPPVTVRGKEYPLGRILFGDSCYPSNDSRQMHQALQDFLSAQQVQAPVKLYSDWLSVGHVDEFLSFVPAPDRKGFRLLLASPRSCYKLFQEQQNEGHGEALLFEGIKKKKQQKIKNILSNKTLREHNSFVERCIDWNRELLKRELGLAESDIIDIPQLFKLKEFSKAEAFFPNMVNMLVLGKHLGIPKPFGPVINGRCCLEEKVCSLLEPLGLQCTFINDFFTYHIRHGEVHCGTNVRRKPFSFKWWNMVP
PRMT1 inh = blocks human protein arginine methyltransferase 1. Q99873. recombinant PRMT1, activity-based probe fluorescence polarization. inhibition, % at 2.79 µM. 1.3% of 370,000 active;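 active = inhibition above about 21% made by adding two undisclosed values, limit read from the data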
TDP2 inh = blocks human TDP2 phosphodiesterase activity. 0.34% of 370,000 active. inhibition, % at 12.8 µM. recombinant TDP2, T5PNP hydrolysis, p-nitrophenol absorbance 415 nm. AID 720702. O95551;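 active = inhibition above the mean of all tested compounds plus 3 SD, set per campaign, cut at about 25% in these data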;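 also: 0% = DMSO with enzyme and 100% = buffer with substrate but no TDP2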
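Assay system: recombinant human TDP2 / Reagent: T5PNP substrate at 5 mM, a TopII-DNA adduct mimic / Measured by: epi absorbance from released p-nitrophenol / Evaluation: % inhibition relative to enzyme-containing and enzyme-free wells / Control set: enzyme-free and DMSO wells / Replicates: each compound tested once, singlicate / Schedule: enzyme reaction with compound for 2 h at 37 °C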
eLon inh = E. coli protease La inhibition | 0.42% of 360,000 active | inhibition, % at 7.94 µM | P0A9M0 | purified E. coli Lon protease, fluorescence polarization; in the data active = inhibition above about 13%, passing the limit was not always enough;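 also: 0% = enzyme with probe and DMSO and 100% = no enzyme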
E coli Lon conf = E. coli Lon inhibition confirmation | AID 602230 | shares compounds with eLon inh | purified E. coli Lon, fluorescence polarization | inhibition, % at 7.94 µM | 31% of 1,400 active; in the data active = inhibition above about 16%;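 also: 0% = enzyme with probe and DMSO and 100% = no enzyme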
* hit, by the source's call; . = not tested or not shown. In the library only some 2.5% were active in any assay of this set; here they are far more common.

SMILES | GSTO1 inh | PAD4 inh | PRMT1 inh | TDP2 inh | eLon inh | E coli Lon conf
CC1CCCCN1CCNC(=O)c1cnn2ccccc12 (centres undefined) | 4.7 | 0.7 | 0.9 | 0.3 | 14.3* | -35.7
FC(F)(F)c1cccc(N2CCN(C(=S)Nc3nccc4ccccc34)CC2)c1 | . | . | 5.6 | -3.2 | . | .
CC1(C)Cc2c(C#N)c(N3CCN(C(=O)c4ccco4)CC3)nc(-c3ccco3)c2CS1 | -3.6 | -7.2 | -2.4 | 0.8 | 2.6 | .
COc1ccc(C2=CC(c3ccc(F)cc3)n3nnnc3N2)cc1 (centres undefined) | 3.9 | 2.6 | 0.5 | 7.7 | 37.9* | -12.8
C[C@@H](/C=C/C(=O)OC(C)(C)C)Sc1ccc(C(C)(C)C)cc1 | . | . | 2.2 | -2.2 | . | .
c1ccc2c(c1)CCCN2Cc1nnc2n1CCCCC2 | -1.5 | 2.7 | 16.4 | 6.9 | 65.7* | -42.4
COc1cccc(C2=CC(c3cccs3)n3nnnc3N2)c1 (centres undefined) | -3.0 | -5.6 | 9.0 | -0.8 | 35.2* | 10.0
Cc1ccc(/C=C/C(=O)N2CCN(S(=O)(=O)c3c(C)c(C)cc(C)c3C)CC2)o1 | -3.9 | -1.8 | 16.4 | -0.3 | -12.8 | .
CCOC(=O)C1CCN(C(=O)C(Cc2ccc3c(c2)OCO3)NC(C)=O)CC1 (centres undefined) | . | . | -1.3 | 9.6 | . | .
COCCN1Cc2cc(C(=O)OC)c3c(c2C1=O)c1cc(OC)ccc1n3C(=O)c1ccccc1 | . | . | 2.3 | -1.5 | . | .
Fc1ccc2nc(Nc3ccccc3)sc2c1 | 9.7 | 0.4 | -4.3 | 15.4 | 15.2* | 5.6
COc1cccc(C(=O)CN2C(=O)C(C)(C)Oc3ccc(C(=O)N4CCOCC4)cc32)c1 | 9.1 | 0.6 | -0.7 | -1.2 | 128.2* | -5.3
O=C1C(=Cc2cccn2-c2ccccc2)C(=O)c2ccccc21 | 4.9 | -4.9 | 1.2 | 0.2 | 61.5* | 38.8*
Cc1ccc2nc(N3CCN(c4cccc(C)c4C)CC3)c3nnnn3c2c1 | 10.0 | -0.7 | 0.2 | 11.0 | -26.0 | .
CC(/C=C1\SC(=S)N(NC(=O)c2ccc(C)cc2)C1=O)=C\c1ccccc1 | -6.9 | -8.1 | . | . | -3.3 | .
CN1CCN(C(c2ccc(F)cc2)c2ccc3cccnc3c2O)CC1 (centres undefined) | . | . | . | . | 25.5* | -2.8
CC(C)[C@H](NS(=O)(=O)c1ccccc1F)C(=O)OCC(=O)Nc1cccc(S(N)(=O)=O)c1 | . | -4.4 | -0.5 | 0.6 | -5.8 | .
O=C(CC12CC3CC(CC(Br)(C3)C1)C2)Nc1cccc(S(=O)(=O)NC2=NCCC2)c1 | -1.2 | 1.0 | -1.6 | 9.7 | 16.1* | 2.2
Cc1c(Nc2cc(N3CCOCC3)c3nonc3c2[N+](=O)[O-])c(=O)n(-c2ccccc2)n1C | -1.5 | -7.5 | . | . | . | .
COC(=O)c1cc(NS(=O)(=O)c2cccs2)cc(NS(=O)(=O)c2cccs2)c1 | . | . | 0.9 | -7.5 | 125.3* | 15.7
COc1ccccc1CNC(=O)COC(=O)Cn1cnc2c1c(=O)n(C)c(=O)n2C | . | . | -2.7 | -12.1 | 72.2* | -1.8
O=C(Oc1ccc2ccccc2c1)c1ccco1 | 9.2 | -3.5 | -0.5 | -0.7 | -1.8 | .
C[C@@H]1C(=O)N2N=Cc3cc4ccccc4cc3[C@H]2N2N=Cc3cc4ccccc4cc3[C@@H]12 | . | . | -2.2 | 12.2 | . | .
Cc1cc2cc(CNC(=S)Nc3ccc(OC(F)F)cc3)ccc2n1C | -5.7 | 8.1 | 10.5 | -0.4 | 14.9* | 0.9
Cc1[nH]n(-c2ccccc2)c(=O)c1C(c1ccccc1C(=O)O)c1c(C)[nH]n(-c2ccccc2)c1=O | 3.5 | -3.5 | -3.2 | 1.7 | -4.5 | .
SMILES | GSTO1 inh | PAD4 inh | PRMT1 inh | TDP2 inh | eLon inh | E coli Lon conf
CC1CN(C2=Nc3cccc4cccc2c34)CC(C)O1 (centres undefined) | 1.6 | -3.2 | 15.0 | -10.6 | 28.1* | 13.8
Cc1ccc(S(=O)(=O)NC(C)(C)C)cc1C(=O)OC(C)C(=O)NC1CC1 (centres undefined) | 4.7 | 0.2 | -2.9 | 14.6 | 2.0 | .
Clc1cc(Br)ccc1OCCN1CCOCC1 | 2.4 | -5.1 | -0.3 | 5.9 | -3.0 | .
CCOC(=O)C1(Cc2ccccc2C)CCCN(C(=O)c2sccc2C)C1 (centres undefined) | -1.9 | -1.4 | -4.8 | 3.8 | -1.6 | .
OCCCN1CCC2(CCC(c3ccccc3)CC2)C1 (centres undefined) | . | . | -4.1 | 8.1 | . | .
Nc1nnc2cc(F)ccc2n1 | . | . | -0.8 | 2.2 | -11.8 | .

Assay outcomes as filed in PubChem.
